Assay results published in ChEMBL document CHEMBL4402570, “Discovery and Optimization of Novel Pyrazolopyrimidines as Potent and Orally Bioavailable Allosteric HIV-1 Integrase Inhibitors” (J Med Chem, 2020).

What was measured:
[1] = target: Human immunodeficiency virus type 1 integrase (Human immunodeficiency virus 1, UniProt Q7ZJM1); experiment: Allosteric inhibition of [3H]-2-tert-butoxy-2-[2-methyl-4-(p-tolyl)-3-quinolyl]acetic acid binding to HIV1 integrase measured after 1 hr under dark condition by microbeta plate reader method
Method in brief: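 Scintillation proximity displacement of tritiated LEDGF-site inhibitor from purified HIV-1 integrase (13 μM) premixed 1 h with PVT SPA beads (2 mg/mL); […]. Buffer 26 mM MOPS pH 7.0, 11 mM DTT, 100 mM NaCl, 20 mM MgCl2, 0.05% NP-40, 5% PEG-8000. Compounds 100 μM to 0.0512 nM, ten 5-fold dilutions. 1 h rocking, RT, dark; read after overnight; Ki derived.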

[2] = tested on: Human immunodeficiency virus 1; experiment: Antiviral activity against HIV1 NL4-3 infected in human MT2 cells measured after 3 to 4 days by luciferase reporter gene assay; type: functional, organism-based
[3] = Stability of the compound in rat liver microsomes assessed as parent compound remaining at 0.5 uM measured after 10 mins in presence of NADPH by LC-MS/MS analysis; type: ADME, Microsome; details: read-out: Stability
Method in brief: (§1)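 CYP-mediated turnover: 0.5 μM compound with human or rat liver microsomes (1 mg/mL) in 100 mM sodium phosphate pH 7.4, 6.6 mM MgCl2, 37 °C; started with NADPH, DMSO 0.014%. Samples quenched at 0 and 10 min; parent remaining by LC-MS/MS; duplicate.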

[4] = Stability of the compound in human liver microsomes assessed as parent compound remaining at 0.5 uM measured after 10 mins in presence of NADPH by LC-MS/MS analysis; type: ADME, Microsome; details: read-out: Stability; method in brief: as §1
[5] = Permeability of the compound in pH 7.4 buffer at 100 uM measured after 4 hrs by sandwich-PAMPA; type: ADME; details: read-out: permeability
Method in brief: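 Parallel artificial membrane permeability: compound at 100 μM in donor buffer pH 7.4, permeating to acceptor through artificial membrane over 4 h; donor, acceptor and t0 solutions read by UV plate reader; triplicate.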

[6] = tested on: Human immunodeficiency virus 1; experiment: Antiviral activity against HIV1 NL4-3 infected in human MT2 cells measured after 3 to 4 days in presence of human serum albumin by luciferase reporter gene assay; type: functional, organism-based; details: Human immunodeficiency virus 1, NL4-3, MT2
[7] = tested on: Human immunodeficiency virus 1; experiment: Selectivity ratio of EC50 for HIV1 NL4-3 infected in human MT2 cells in presence of human serum albumin to EC50 for HIV1 NL4-3 infected in human MT2 cells in absence of human serum albumin; type: functional
[8] = Therapeutic index, ratio of CC50 for human MT2 cells to EC50 for HIV1 NL4-3 infected in human MT2 cells; type: toxicity, cell-based; details: read-out: Ratio CC50/EC50
[9] = Cytotoxicity against human MT2 cells measured after 4 days by XTT assay; type: cell-based
Method in brief: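 MT-2 cell viability measured by XTT after 4 days of compound exposure, run in parallel with the antiviral assay; CC50 from n ≥ 2 determinations.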

[10] = tested on: Human immunodeficiency virus 1; experiment: Antiviral activity against HIV1 NL4-3 harboring G140S/Q148H mutant infected in human MT2 cells measured after 3 to 4 days by luciferase reporter gene assay; type: functional, organism-based; details: Human immunodeficiency virus 1, NL4-3, MT2
Method in brief: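 MT-2 cells (RPMI 1640, 10% heat-inactivated FBS, 10 mM HEPES pH 7.55, 2 mM L-glutamine, penicillin/streptomycin) infected with titered NL4-3 Renilla luciferase reporter virus (luciferase replacing nef) carrying integrase G140S/Q148H, with serial compound dilutions from 10 mM DMSO stock, final DMSO 1%; luciferase read after 3–4 days; EC50 from median effect equation; n ≥ 2, some n = 1.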

[11] = Human immunodeficiency virus 1, NL4-3, MT2

Chain of Human immunodeficiency virus type 1 integrase (Q7ZJM1 whole entry): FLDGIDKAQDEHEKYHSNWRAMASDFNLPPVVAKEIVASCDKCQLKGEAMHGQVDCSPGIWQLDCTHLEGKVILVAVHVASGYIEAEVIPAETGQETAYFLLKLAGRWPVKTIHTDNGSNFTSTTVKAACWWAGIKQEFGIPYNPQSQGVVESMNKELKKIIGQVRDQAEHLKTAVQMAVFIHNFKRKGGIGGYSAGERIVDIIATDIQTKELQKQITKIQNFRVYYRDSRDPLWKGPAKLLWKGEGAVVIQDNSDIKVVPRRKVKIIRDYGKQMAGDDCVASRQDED

SMILES | Ki [1] [µM] | EC50 [2, 11] [µM] | remaining at 10 min, 0.5 µM [3] [%] | remaining at 10 min, 0.5 µM [4] [%] | Papp at 4 h, 100 µM [5] [×10⁻⁶ cm/s] | also measured
Cc1nc2cc(-c3ccccc3)nn2c(N2CCCCCC2)c1C(OC(C)(C)C)C(=O)O (configuration not stated) | 0.43 | 2.3 |  |  |  | 
Cc1ccc(-c2c(C(OC(C)(C)C)C(=O)O)c(C)nc3ccnn23)cc1 (configuration not stated) | 2 | 4.5 |  |  |  | 
Cc1nc2cc(-c3cccc(OCc4ccccc4)c3)nn2c(N2CCC(C)(C)CC2)c1C(OC(C)(C)C)C(=O)O (configuration not stated) |  | 0.06 | 100 | 100 | 37.5 | 
Cc1nc2cc(-c3ccccc3)nn2c(-c2cc(F)c3c(c2C)CCCO3)c1C(OC(C)(C)C)C(=O)O (stereo in doubt; 15) | 3.4 |  |  |  |  | EC50 [2]: > 40 µM
Cc1cccc(-c2c(C(OC(C)(C)C)C(=O)O)c(C)nc3cc(-c4ccccc4)nn23)c1 (configuration not stated) | 4.4 | > 40 |  |  |  | 
Cc1nc2cc(-c3cccc(-c4ccncc4)c3)nn2c(-c2cc(F)c3c(c2C)CCCO3)c1[C@H](OC(C)(C)C)C(=O)O |  | 0.003 | 94 | 46 | 48.8 | EC50 [6]: 0.07 µM; Ratio EC50 [7]: 23; selectivity ratio [8]: 4410; CC50 at 96 h [9]: 13.2 µM
Cc1nc2cc(-c3ccccc3)nn2c(-c2cc(F)c3c(c2C)CCCO3)c1[C@H](OC(C)(C)C)C(=O)O | 0.09 | 0.11 |  |  |  | EC50 [10]: 0.09 µM
COc1ccccc1-c1c(C(OC(C)(C)C)C(=O)O)c(C)nc2cc(-c3ccccc3)nn12 (configuration not stated) | > 40 | > 40 |  |  |  | 
Cc1ccc(-c2c(C(OC(C)(C)C)C(N)=O)c(C)nc3cc(-c4ccccc4)nn23)cc1 (configuration not stated) |  | 18 |  |  |  | 
Cc1nc2cc(-c3ccccc3)nn2c(-c2ccc3c(c2)CCCO3)c1C(OC(C)(C)C)C(=O)O (configuration not stated) | 0.04 | 0.49 |  |  |  | 
Cc1ccc(-c2cc3nc(C)c(C(OC(C)(C)C)C(=O)O)c(-c4cc(F)c5c(c4C)CCCO5)n3n2)cc1 (configuration not stated) |  | 0.1 | 94 | 95 | 49.2 | 
Cc1ccc(Nc2c(C(OC(C)(C)C)C(=O)O)c(C)nc3cc(-c4ccccc4)nn23)cc1 (configuration not stated) | > 40 | > 40 |  |  |  | 
Cc1nc2cc(-c3cccc(-c4ccccc4)c3)nn2c(-c2cc(F)c3c(c2C)CCCO3)c1C(OC(C)(C)C)C(=O)O (racemic) |  | 0.015 | 100 | 86 | 65.2 | EC50 [10]: 0.01 µM
COc1ccc(-c2cccc(-c3cc4nc(C)c([C@H](OC(C)(C)C)C(=O)O)c(-c5cc(F)c6c(c5C)CCCO6)n4n3)c2)cn1 |  | 0.005 | 100 | 73 | 51.4 | EC50 [6]: 0.023 µM; Ratio EC50 [7]: 5; selectivity ratio [8]: > 4600; CC50 at 96 h [9]: > 23 µM
Cc1nc2cc(-c3cccc(-c4ccccc4)c3)nn2c(N2CCC(C)(C)CC2)c1C(OC(C)(C)C)C(=O)O (configuration not stated) |  | 0.13 |  |  |  | 
Cc1nc2cc(-c3ccccc3)nn2c(-c2cc(F)c3c(c2C)CCCO3)c1[C@@H](OC(C)(C)C)C(=O)O | > 53 | 13 |  |  |  | 

SMILES | Ki [1] [µM] | EC50 [2, 11] [µM] | remaining at 10 min, 0.5 µM [3] [%] | remaining at 10 min, 0.5 µM [4] [%] | Papp at 4 h, 100 µM [5] [×10⁻⁶ cm/s] | also measured
CC(C)(C)OC(C(=O)O)c1ccccc1-c1ccccc1 (configuration not stated) | 67 | 16 |  |  |  | CC50 at 96 h [9]: 127 µM
COc1cccc(-c2c(C(OC(C)(C)C)C(=O)O)c(C)nc3cc(-c4ccccc4)nn23)c1 (configuration not stated) | 15.3 | > 40 |  |  |  | 
Cc1ccc(-c2c(C(O)C(=O)O)c(C)nc3cc(-c4ccccc4)nn23)cc1 (configuration not stated) |  | > 40 |  |  |  | 
Cc1nc2cc(-c3cccc(OCc4ccccc4)c3)nn2c(-c2cc(F)c3c(c2C)CCCO3)c1C(OC(C)(C)C)C(=O)O (configuration not stated) |  | 0.02 | 83 | 72 | 57 | 
COc1ccc(-c2c(C(OC(C)(C)C)C(=O)O)c(C)nc3cc(-c4ccccc4)nn23)cc1 (configuration not stated) | 0.31 | 1.7 |  |  |  | 
Cc1nc2cc(-c3cccc(Oc4ccccc4)c3)nn2c(-c2cc(F)c3c(c2C)CCCO3)c1C(OC(C)(C)C)C(=O)O (configuration not stated) |  | 0.06 | 97 | 100 | 47.2 | 
Cc1nc2cc(-c3ccccc3)nn2c(-c2ccccc2)c1C(OC(C)(C)C)C(=O)O (configuration not stated) | 3.7 | > 40 |  |  |  | 
Cc1nc2cc(-c3cccc(-c4ccccc4)c3)nn2c(-c2cc(F)c3c(c2C)CCCO3)c1[C@H](OC(C)(C)C)C(=O)O |  | 0.006 | 96 | 78 | 73.3 | EC50 [6]: 0.11 µM; Ratio EC50 [7]: 18; selectivity ratio [8]: 1100; CC50 at 96 h [9]: 6.59 µM
Cc1nc2cc(-c3ccccc3)nn2c(N2CCC(C)(C)CC2)c1C(OC(C)(C)C)C(=O)O (configuration not stated) | 0.06 | 0.55 |  | 100 | 70.3 | 
Cc1nc2cc(-c3ccccc3)nn2c(-c2cc(F)c3c(c2C)CCCO3)c1C(OC(C)(C)C)C(=O)O (racemic) | 0.17 |  | 97 | 93 | 21.8 | EC50 [2]: 0.21 µM; EC50 [10]: 0.119 µM
Cc1nc2cc(-c3ccc(OCc4ccccc4)cc3)nn2c(-c2cc(F)c3c(c2C)CCCO3)c1C(OC(C)(C)C)C(=O)O (configuration not stated) |  | 0.06 | 79 | 84 | 31.3 | 
Cc1ccccc1-c1c(C(OC(C)(C)C)C(=O)O)c(C)nc2cc(-c3ccccc3)nn12 (configuration not stated) | 3.4 | 21 |  |  |  | 
Cc1nnc(C(=O)NC(C)(C)c2nc(C(=O)NCc3ccc(F)cc3)c(O)c(=O)n2C)o1 [RALTEGRAVIR] |  | 0.002 |  |  |  | EC50 [10]: 2.42 µM
Cc1ccc(-c2c(C(OC(C)(C)C)C(=O)O)c(C)nc3cc(-c4ccccc4)nn23)cc1 (configuration not stated) | 0.68 to 0.7 | 0.62 |  |  |  | CC50 at 96 h [9]: 77 µM
Cc1nc2ccccc2c(-c2ccc3c4c(ccnc24)CCO3)c1[C@H](OC(C)(C)C)C(=O)O [BI-224436] |  | 0.05 |  |  |  | selectivity ratio [8]: 66800; CC50 at 96 h [9]: 3340 µM
Cc1nc2cc(-c3ccccc3)nn2c(C)c1C(OC(C)(C)C)C(=O)O (configuration not stated) | > 40 | > 40 |  |  |  | 
